Assay results: paper PMC13435124 (The FASEB Journal, 2026)

What was measured:
[1] = system: Aβ40 and Aβ42 peptide levels in N2a-APPswe cells; assay: Aβ40 and Aβ42 peptide levels in N2a cell supernatants; type: cell-based, mouse; conditions: 250 μM, 24 h
Outline: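 N2a-wt and N2a-APPswe cells left untreated or exposed to test compound at 250 μM for 24 h. Aβ40 and Aβ42 peptides quantified by ELISA.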

Nrf2 in N2a-APPswe cells [2] = assay: Nrf2 cytoplasmatic and nuclear protein levels, western blot; type: cell-based, mouse; conditions: 250 μM, 6 h, vs untreated cells
Outline: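 N2a-APPswe cells exposed to test compound at 250 μM for 2, 4 and 6 h. Cytoplasmic and nuclear Nrf2 assessed by western blot.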

Nrf2 in N2a-APPswe cells [3] = assay: Nrf2 activation, Nrf2 Transcription Factor Assay Kit; type: cell-based, mouse; conditions: 250 μM
Outline: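 N2a-APPswe cells exposed to test compound at 250 μM for 2, 4 and 6 h. Nrf2 activation determined with a commercial kit.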

N2a-APPswe cells [4] = assay: Nrf2-dependent gene expression; type: cell-based, mouse
N2a-APPswe cells [5] = assay: Nrf2 silencing; type: cell-based, mouse
N2a-wt cells = assay: Cell metabolism, Alamar Blue; type: cell-based, mouse; conditions: 24 h, Alamar Blue (Figure S1A)
Outline: (§1)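 Cells exposed 24 h to test compound at 500, 250, 100, 50 or 5 μM, DMSO final up to 0.1% v/v. Resazurin 50 μM in PBS added 3 h before the end. Absorbance read at 570 nm with 620 nm reference. Highest nontoxic concentration chosen from metabolic capacity.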

BV-2 cells = assay: Cell metabolism, Alamar Blue; type: cell-based, mouse; conditions: 24 h, Alamar Blue (Figure S1B)
Outline: as §1

[6] = system: Nrf2 activation in KeratinoSens cells; assay: KeratinoSens reporter gene assay; type: cell-based; conditions: 6 h; Iso 250 μM, DMF 50 μM
Outline: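 KeratinoSens ARE-luciferase cells (passage ≤22) plated at 1.0 × 10^4 per well in triplicate; after 24 h switched to DMEM with 1% FBS, no geneticin. Wortmannin 500 nM added 1 h before test compound at 250 μM; DMF 50 μM as positive control; DMSO ≤0.1%. After 6 h, Alamar Blue (4 h, 37°C), then luciferase read as fold over DMSO. Three independent experiments in triplicate.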

[7] = Blood-brain barrier permeability, PAMPA with 2% porcine polar brain lipid; type: in vitro ADME; conditions: 150 μg/mL, 16 h, cut-off 2.0 × 10^−6 cm s^−1 (Figure S4)
Outline: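 PAMPA blood–brain barrier model using membranes with 2% (w/v) porcine polar brain lipid. Permeability given as experimental Papp in cm/s. Mean of three independent experiments, each run in duplicate.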

BACE1 = BACE1 (Homo sapiens, UniProt P56817); assay: BACE1 activity assay; type: biochemical; conditions: cell-free, tested at 50, 100 and 250 μM (Table S1)
Chain of BACE1 (P56817 46-457 limits assumed): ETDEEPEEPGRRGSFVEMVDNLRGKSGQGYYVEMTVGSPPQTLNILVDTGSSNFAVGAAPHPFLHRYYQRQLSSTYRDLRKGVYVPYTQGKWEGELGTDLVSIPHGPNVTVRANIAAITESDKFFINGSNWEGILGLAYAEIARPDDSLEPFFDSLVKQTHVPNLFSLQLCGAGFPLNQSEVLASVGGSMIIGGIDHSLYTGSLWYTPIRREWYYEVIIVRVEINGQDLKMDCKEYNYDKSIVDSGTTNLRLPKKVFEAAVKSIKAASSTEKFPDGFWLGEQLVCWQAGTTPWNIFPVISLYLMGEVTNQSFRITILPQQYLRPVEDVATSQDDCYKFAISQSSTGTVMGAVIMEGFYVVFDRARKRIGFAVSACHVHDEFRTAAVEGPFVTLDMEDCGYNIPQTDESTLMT

APP/PS1 female mice [8] = assay: Aβ40 and Aβ42 levels in brain and plasma of 6-month-old females; type: in vivo, mouse; conditions: 1 month
Outline: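 WT and APP/PS1 females given PBS vehicle or test compound at 50 mg/kg (APP/PS1 only) intranasally, without anaesthesia, by micropipette for 1 month; groups of 5 per arm. Brain Aβ40 and Aβ42 quantified. Mean ± SEM of five to six animals.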

APP/PS1 female mice [9] = assay: Brain protein levels of 6-month-old females, western blot; type: in vivo, mouse; conditions: 50 mg/kg, 1 month
Outline: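 Females received PBS or test compound at 50 mg/kg (APP/PS1 only) intranasally for 1 month. Brain hAPP, BACE1, iNOS, pro-IL-1β, HMOX1 and p44/42 MAPK assessed by western blot, with milk or BSA (phospho) blocking 1 h RT. Mean ± SEM of five animals; one-way ANOVA with Dunnett's or Tukey's test, p < 0.05.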

APP/PS1 female mice [10] = assay: Demographic and metabolic parameters of 6-month-old females; type: in vivo, mouse; conditions: 6-month-old APP/PS1 females, 50 mg/kg, 1 month
Outline: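 WT and APP/PS1 females given PBS vehicle or test compound at 50 mg/kg (APP/PS1 only) intranasally for 1 month. Recorded body weight, adipose tissue weight, fasting glucose and triglycerides. Mean ± SEM of five to six animals.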

APP/PS1 male mice [11] = assay: Y-maze test; type: in vivo, mouse; conditions: 100 mg/kg, 1 month
Outline: (§2)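 Behavioural testing in 10-month-old APP/PS1 and WT littermate males, randomised n = 5 per group. Intranasal PBS or test compound at 100 mg/kg for 1 month. Distance travelled also recorded.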

APP/PS1 male mice [12] = assay: Novel object recognition test; type: in vivo, mouse; conditions: APP/PS1 males, 100 mg/kg, 1 month
Outline: as §2

[13] = source not given; cited from earlier work
[14] = N2a-APPswe, 1, 3 and 6 h (Figure S2)
[15] = 6-month-old APP/PS1 females + Iso 50 mg/kg
[16] = 6-month-old APP/PS1 females, 50 mg/kg, vs untreated
[17] = APP/PS1 males, not statistically significant

Question: Which results are given for `CC=Cc1ccc(O)c(OC)c1` [Iso, 2‐methoxy‐4‐(prop‐1‐en‐1‐yl) phenol]?
Answer: Aβ42 peptide levels [1]: no effect was observed; Aβ40 levels ([1]; vs untreated cells): significantly decreased; Nrf2 nuclear levels (Nrf2 in N2a-APPswe cells [2]): significantly increased; Nrf2 activation (ELISA kit) (Nrf2 in N2a-APPswe cells [3]): increased Nrf2 activation; Hmox1 gene expression (reduced in N2a-APPswe) (N2a-APPswe cells [4]; N2a-APPswe, 250 μM, 3 h and 6 h): significantly reverted; Nqo1 gene expression (N2a-APPswe cells [4]; [14]): induced; Sod1 gene expression (N2a-APPswe cells [4]; [14]): induced; Aβ40 peptide levels (N2a-APPswe cells [5]; not transfected N2a-APPswe, silencing experiment set, 24 h): significantly decreased; Aβ40 levels in Nrf2-silenced cells (N2a-APPswe cells [5]; siNrf2 + Iso, N2a-APPswe, 36 h after transfection): further decreased; highest nontoxic concentration tested (N2a-wt cells): 250 µM; highest nontoxic concentration tested (BV-2 cells): 250 µM; Nrf2 activation (luciferase induction) [6]: induced Nrf2 activation; BBB permeability (PAMPA Papp) [7]: could cross the BBB; BACE1 activity (BACE1): inhibited; plasma Aβ40 levels (APP/PS1 female mice [8]; [15]): 72.29 ± 7.271 picograms per milliliter; plasma Aβ42 levels (APP/PS1 female mice [8]; [15]): 83.88 ± 9.498 picograms per milliliter; brain Aβ40 levels (APP/PS1 female mice [8]; [16]): decreased; brain Aβ42 levels (APP/PS1 female mice [8]; [16]): decreased; decrease in brain p44/42 MAPK phosphorylated levels (APP/PS1 female mice [9]; 6-month-old APP/PS1 females): reverted; increase in brain HMOX1 protein levels (APP/PS1 female mice [9]; 6-month-old APP/PS1 mice, p = 0.068): 1.5 fold; brain APP protein levels (APP/PS1 female mice [9]; 6-month-old mice): not altered; adipose tissue weight (APP/PS1 female mice [10]): did not reduce; Y-maze entries in the novel arm (APP/PS1 male mice [11]; [17]): reversed this trend; Y-maze time spent in the novel arm (APP/PS1 male mice [11]; [17]): reversed this trend; Y-maze distance traveled (APP/PS1 male mice [11]; males): not affected; percentage of investigations in the novel object (decreased in APP/PS1 VEH) (APP/PS1 male mice [12]): reverted; recognition index (lowered in APP/PS1 VEH) (APP/PS1 male mice [12]): reversed; octanol-water partition coefficient (logP) [13]: 3.04
